In publication PMC3090455 (Analytical biochemistry, 2011):

Legend:
human mEH [1] = target: T1, human mEH (Homo sapiens, UniProt P07099); assay: Inhibition potency assay with [3H]-cSO radiochemical substrate, human mEH; assay type: biochemical
T1 sequence (P07099 1-455): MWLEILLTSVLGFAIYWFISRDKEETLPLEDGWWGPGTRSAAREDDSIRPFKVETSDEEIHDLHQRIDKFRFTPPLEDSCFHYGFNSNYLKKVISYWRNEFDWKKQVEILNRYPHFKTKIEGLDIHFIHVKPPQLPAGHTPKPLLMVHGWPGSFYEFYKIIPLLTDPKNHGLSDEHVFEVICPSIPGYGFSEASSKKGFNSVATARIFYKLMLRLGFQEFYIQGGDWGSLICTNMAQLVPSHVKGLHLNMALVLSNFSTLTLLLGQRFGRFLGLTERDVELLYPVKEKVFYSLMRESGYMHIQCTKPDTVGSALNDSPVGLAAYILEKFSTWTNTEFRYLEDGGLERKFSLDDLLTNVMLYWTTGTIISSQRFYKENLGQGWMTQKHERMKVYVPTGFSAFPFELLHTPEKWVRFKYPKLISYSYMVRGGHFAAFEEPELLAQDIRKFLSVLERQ
Procedure, shortened: (§1)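 Radiochemical format with [3H]-cis-stilbene oxide at 50 μM final. Partially purified recombinant enzyme: rat 1.0, human 3.2 μg/mL. Reaction in 100 mM Tris/HCl pH 9.0 with 0.1 mg/mL BSA, 5 min at 30°C, quenched with isooctane to extract remaining epoxide. Radioactive diol in the aqueous phase counted by liquid scintillation; run in triplicate.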

rat mEH [2] = target: T2, rat mEH (Rattus norvegicus, UniProt P07687); assay: Inhibition potency assay with fluorescent substrate 11, rat mEH; assay type: biochemical
T2 sequence (P07687 1-455): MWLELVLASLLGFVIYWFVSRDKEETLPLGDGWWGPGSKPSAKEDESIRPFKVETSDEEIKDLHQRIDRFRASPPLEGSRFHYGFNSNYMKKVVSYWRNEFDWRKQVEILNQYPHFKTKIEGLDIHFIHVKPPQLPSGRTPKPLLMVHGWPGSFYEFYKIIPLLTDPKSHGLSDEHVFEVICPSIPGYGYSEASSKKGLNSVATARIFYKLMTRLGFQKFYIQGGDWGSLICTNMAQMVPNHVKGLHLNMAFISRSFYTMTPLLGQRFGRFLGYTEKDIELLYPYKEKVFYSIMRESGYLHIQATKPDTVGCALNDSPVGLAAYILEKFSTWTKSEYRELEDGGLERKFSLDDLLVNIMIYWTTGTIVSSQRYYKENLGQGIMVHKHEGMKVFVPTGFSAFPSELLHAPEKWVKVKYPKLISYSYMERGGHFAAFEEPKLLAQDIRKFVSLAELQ
Procedure, shortened: (§2)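 Kinetic fluorescent format: baculovirus-expressed, partially purified enzyme in 100 mM Tris/HCl pH 8.5 with 0.1 mg/mL BSA (final human 1.6, rat 0.5 μg/mL), preincubated 5 min at 30°C with inhibitor (0–200 μM final, from DMSO). Substrate at 25 μM final (rat also tested at 2.5 μM). Naphthaldehyde followed 10 min at 30°C. IC50 regressed from ≥6 points in the linear region; three runs, each in triplicate.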

rat mEH [3] = target: T2, rat mEH; assay: Inhibition potency assay with [3H]-cSO radiochemical substrate, rat mEH; assay type: biochemical
Procedure, shortened: as §1

mEH [4] = assay: Retest of screening hits with cSO as substrate; assay type: biochemical; details: suggests false positive in fluorescent assay
human mEH [5] = target: T1, human mEH; assay: High throughput screening end-point assay with 11, human mEH; assay type: biochemical; details: [I] 10 μM, [11] 25 μM, 30 min end-point, room temperature
Procedure, shortened: (§3)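 End-point screen of a pesticide library at 10 μM final. Recombinant partially purified enzyme (human 1.6, rat 0.5 μg/mL final) in 100 mM Tris/HCl pH 8.5 with 0.1 mg/mL BSA, preincubated with compounds 5 min at 30°C. Substrate added to 25 μM, then 30 min at room temperature in the dark before fluorescence reading (ex 330/em 465 nm). Buffer-only background and full-activity control wells; duplicate averages.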

rat mEH [6] = target: T2, rat mEH; assay: High throughput screening end-point assay with 11, rat mEH; assay type: biochemical; details: [I] 10 μM, [11] 25 μM, 30 min end-point, room temperature
Procedure, shortened: as §3

mEH [7] = assay: Retest of screening hits in inhibition potency assay with 11; assay type: biochemical; details: 10 μM
Procedure, shortened: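 Hits from the library screen retested at 10 μM in the kinetic fluorescent format: 5 min preincubation with partially purified enzyme in Tris/HCl pH 8.5 with BSA at 30°C. Then 25 μM substrate, with 6-methoxy-2-naphthaldehyde monitored for 10 min.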

human mEH [8] = target: T1, human mEH; assay: Inhibition potency assay with fluorescent substrate 11, human mEH; assay type: biochemical
Procedure, shortened: as §2

Background = assay type: physicochemical; details: [S] 50 μM, Tris/HCl 100 mM pH 9.0, 0.1 mg/mL BSA, 37°C, 4-nitrophenol absorbance
Procedure, shortened: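 Enzyme-free control wells held Tris/HCl (100 mM, pH 9.0, 0.1 mg/mL BSA), preincubated 5 min at 37°C. Substrate was added from a 5 mM DMSO stock working solution to 50 μM final, and product was read kinetically for 5 min. Read-out was 4-nitrophenol absorbance at […] fluorescence (ex 355/em 450 or ex 330/em 465 nm). Signals were converted to molar amounts via 0.005–0.5 μM standard curves; 8 replicates.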

human mEH [9] = target: T1, human mEH; assay: Specific activity of human mEH for absorbent/fluorescent substrates; assay type: biochemical; details: [S] 50 μM, pH 9.0, 37°C, 4-nitrophenyl substrates
Procedure, shortened: (§4)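 Partially purified recombinant enzyme (0.5–80 μg/mL final) in 100 mM Tris/HCl pH 9.0 with 0.1 mg/mL BSA, preincubated 5 min at 37°C. Substrate added at 50 μM final from 5 mM DMSO stock; buffer-only wells gave background. Read kinetically for 5 min: 4-nitrophenol at 450 nm, or fluorescence (coumarin ex 355/em 450; naphthaldehyde ex 330/em 465). Signals converted via standard curves (0.005–0.5 μM); 8 replicates.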

rat mEH [10] = target: T2, rat mEH; assay: Specific activity of rat mEH for absorbent/fluorescent substrates; assay type: biochemical; details: [S] 50 μM, pH 9.0, 37°C, 4-nitrophenyl substrates
Procedure, shortened: as §4

[11] = substrate: COc1ccc2cc(C(C#N)OC(=O)OCC3CO3)ccc2c1; assay: Kinetic constants determination, rat mEH; assay type: biochemical; details: other: Tris/HCl pH 9.0 100 mM, 0.1 mg/mL BSA, 37°C
[12] = substrate: COc1ccc2cc(C(C#N)OC(=O)OCC3CO3)ccc2c1; assay: Kinetic constants determination, human mEH; assay type: biochemical; details: other: Tris/HCl pH 9.0 100 mM, 0.1 mg/mL BSA, 37°C
[13] = IC50, Rat mEH, 11 as substrate, [11] 25 μM, enzyme 0.5 μg/mL, pH 8.5, 30°C

## CCCCCCCCCSC(C)C(N)=O (stereo not drawn) [A, 2-nonylsulfanyl-propionamide]
Human mEH [1]
  IC50: 500 ± 100 nM
Rat mEH [2]; [13]
  IC50: 4200 ± 700 nM
Rat mEH [2]; IC50, rat mEH, 11 as substrate near its KM, [11] = 2.5 μM
  IC50: 500 nM
Rat mEH [3]
  IC50: 400 ± 100 nM

## Brc1ccc(Oc2ccc(Br)cc2Br)c(Br)c1 [BDE47]
mEH [4]
  mEH inhibition with cSO as substrate: no inhibition was observed
Human mEH [5]
  inhibition of human mEH in library screen: significant inhibition
Rat mEH [6]
  inhibition of rat mEH in library screen: significant inhibition
mEH [7]
  mEH inhibition on retest with 11 in the inhibition potency assay: confirmed mEH inhibition

## CCCCCCCC/C=C/CCCCCCCC(N)=O [B, elaidamide]
Human mEH [1]; read-out: IC50, Human mEH, cSO as substrate, [cSO] 50 μM, enzyme 3.2 μg/mL
  IC50: 1000 ± 100 nM
Rat mEH [2]; read-out: IC50, Rat mEH, 11 as substrate, [11] 25 μM, enzyme 0.5 μg/mL, pH 8.5, 30°C
  IC50: 63000 ± 5000 nM
Rat mEH [3]; read-out: IC50, Rat mEH, cSO as substrate, [cSO] 50 μM, enzyme 1.0 μg/mL
  IC50: 500 ± 100 nM
Human mEH [8]; read-out: IC50, Human mEH, 11 as substrate, [11] 25 μM, enzyme 1.6 μg/mL, pH 8.5, 30°C
  IC50: 140000 ± 13000 nM

## CCCCCCC(O)CCCCCCCCCCC(N)=O (stereo not drawn) [C, 12-hydroxy-octadecanamide]
Human mEH [1]
  IC50: 2600 ± 300 nM
Rat mEH [2]; [13]
  IC50: 123000 ± 13000 nM
Rat mEH [3]
  IC50: 1100 ± 100 nM
Human mEH [8]
  IC50: > 200000 nM

## O=C(OCC1CO1)Oc1ccc([N+](=O)[O-])cc1 (stereo not drawn) [compound 6, 4-Nitrophenyl (oxiran-2-yl)methyl carbonate]
Background
  background hydrolysis: 0.31 ± 0.02 nmol/min
Human mEH [9]
  Human mEH S/B (signal to background ratio): 3
  Human mEH S/N (signal to noise ratio): 53
  Human mEH Spec. act.: 51 ± 2 nmol/min/mg
  Human mEH Z' (screening window coefficient): 0.82
Rat mEH [10]
  Rat mEH S/B (signal to background ratio): 5
  Rat mEH S/N (signal to noise ratio): 32
  Rat mEH Spec. act.: 29 ± 2 nmol/min/mg
  Rat mEH Z' (screening window coefficient): 0.67

## Oc1cc(Cl)ccc1Oc1ccc(Cl)cc1Cl [triclosan]
mEH [4]
  mEH inhibition with cSO as substrate: no inhibition was observed
Human mEH [5]
  inhibition of human mEH in library screen: significant inhibition
Rat mEH [6]
  inhibition of rat mEH in library screen: significant inhibition
mEH [7]
  mEH inhibition on retest with 11 in the inhibition potency assay: confirmed mEH inhibition

## CC(C)[C@H](C(=O)O[C@H](C#N)c1cccc(Oc2ccccc2)c1)c1ccc(Cl)cc1 [Asana]
mEH [4]
  mEH inhibition with cSO as substrate: no inhibition was observed
Human mEH [5]
  inhibition of human mEH in library screen: significant inhibition
Rat mEH [6]
  inhibition of rat mEH in library screen: significant inhibition
mEH [7]
  mEH inhibition on retest with 11 in the inhibition potency assay: confirmed mEH inhibition

B1: rat mEH (Rattus norvegicus) (protein)
chain: MWLELVLASLLGFVIYWFVSRDKEETLPLGDGWWGPGSKPSAKEDESIRPFKVETSDEEIKDLHQRIDRFRASPPLEGSRFHYGFNSNYMKKVVSYWRNEFDWRKQVEILNQYPHFKTKIEGLDIHFIHVKPPQLPSGRTPKPLLMVHGWPGSFYEFYKIIPLLTDPKSHGLSDEHVFEVICPSIPGYGYSEASSKKGLNSVATARIFYKLMTRLGFQKFYIQGGDWGSLICTNMAQMVPNHVKGLHLNMAFISRSFYTMTPLLGQRFGRFLGYTEKDIELLYPYKEKVFYSIMRESGYLHIQATKPDTVGCALNDSPVGLAAYILEKFSTWTKSEYRELEDGGLERKFSLDDLLVNIMIYWTTGTIVSSQRYYKENLGQGIMVHKHEGMKVFVPTGFSAFPSELLHAPEKWVKVKYPKLISYSYMERGGHFAAFEEPKLLAQDIRKFVSLAELQ
[11]
  Km: 2.3 ± 0.4 µM
  Vmax: 0.089 µmol/min/mg
  Vmax/Km: 40000 µL/min/mg

B2: human mEH (Homo sapiens) (protein)
chain: MWLEILLTSVLGFAIYWFISRDKEETLPLEDGWWGPGTRSAAREDDSIRPFKVETSDEEIHDLHQRIDKFRFTPPLEDSCFHYGFNSNYLKKVISYWRNEFDWKKQVEILNRYPHFKTKIEGLDIHFIHVKPPQLPAGHTPKPLLMVHGWPGSFYEFYKIIPLLTDPKNHGLSDEHVFEVICPSIPGYGFSEASSKKGFNSVATARIFYKLMLRLGFQEFYIQGGDWGSLICTNMAQLVPSHVKGLHLNMALVLSNFSTLTLLLGQRFGRFLGLTERDVELLYPVKEKVFYSLMRESGYMHIQCTKPDTVGSALNDSPVGLAAYILEKFSTWTNTEFRYLEDGGLERKFSLDDLLTNVMLYWTTGTIISSQRFYKENLGQGWMTQKHERMKVYVPTGFSAFPFELLHTPEKWVRFKYPKLISYSYMVRGGHFAAFEEPELLAQDIRKFLSVLERQ
[12]
  Km: 3.8 ± 0.6 µM
  Vmax: 0.042 µmol/min/mg
  Vmax/Km: 11000 µL/min/mg
